Experimental findings from ChEMBL document CHEMBL3877325, “Novel salicylanilides from 4,5-dihalogenated salicylic acids: Synthesis, antimicrobial activity and cytotoxicity” (Bioorg Med Chem, 2017) are described below.

≈ marks a conversion by molar mass, not a printed value.

Data set [1] concerns Mycobacterium kansasii. The data set can be described thus: Antimycobacterial activity against Mycobacterium kansasii isolate 235/80 after 14 days by micromethod. Format: functional. To be noted: isolate 235/80, 336 h. The procedure, abridged: (§1)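 MIC in Šula's semisynthetic medium at 37 °C, read after 7, 14 and 21 days. Inoculum is strain dilution 10^-4; 235/80 is a collection strain and 6509/96 a clinical isolate. Compounds are added as DMSO solutions at 500, 250, 125, 62.5, 32, 16, 8, 4, 2, 1 and 0.5 µM. INH (in sterile water) and PAS are the reference drugs.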

Data set [2] concerns Mycobacterium kansasii. The data set can be described thus: Antimycobacterial activity against Mycobacterium kansasii isolate 6509/96 after 14 days by micromethod. In kind it is functional. Conditions: isolate 6509/96, 336 h. The method, boiled down: as §1
A short description of data set [3]: Cytotoxicity against human HepG2 cells assessed as reduction in cell viability after 24 hrs by MTS assay. In kind it is toxicity, cell-based. The procedure, abridged:
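HepG2 cells (passages 33-37) are grown in MEM with 10% FBS, L-glutamine and non-essential amino acids. They are seeded at 1 × 10^4 cells/well and treated next day with 0.1-100 µM in triplicate for 24 h at 37 °C, 5% CO2. MTS reagent is added for 2 h and A490 read.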

Data set [4] can be described thus: Selectivity index, ratio of IC50 for human HepG2 cells to MIC for Mycobacterium tuberculosis H37Rv after 21 days. Conditions: HepG2 cells versus Mycobacterium tuberculosis H37Rv, read-out: Selectivity Index. Format: toxicity, cell-based. The procedure, abridged: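 HepG2 cells (passages 33-37) seeded at 1 × 10^4 per well and treated next day with 0.1–100 µM in triplicate. After 24 h at 37 °C, 5% CO2, MTS reagent added for 2 h and absorbance read at 490 nm. IC50 taken from viability relative to untreated control, then divided by the 21-day H37Rv MIC.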

Data set [5] relates to Mycobacterium kansasii. The experiment in a line: Antimycobacterial activity against Mycobacterium kansasii isolate 6509/96 after 21 days by micromethod. Format: functional. To be noted: isolate 6509/96, 504 h. The procedure, abridged:
as §1

Data set [6] relates to Mycobacterium kansasii. The data set can be described thus: Antimycobacterial activity against Mycobacterium kansasii isolate 235/80 after 21 days by micromethod. To be noted: isolate 235/80, 504 h. Format: functional. The procedure, abridged: as §1
Data set [7] concerns Mycobacterium kansasii. The experiment in a line: Antimycobacterial activity against Mycobacterium kansasii isolate 6509/96 after 7 days by micromethod. Format: functional. Conditions: isolate 6509/96, 168 h. The method, boiled down:
as §1

Data set [8] has as its system Mycobacterium tuberculosis. The experiment in a line: Antimycobacterial activity against Mycobacterium tuberculosis H37Rv My 331/88 after 21 days by micromethod. In kind it is functional. Conditions: H37Rv My 331/88, 504 h. The procedure, abridged: (§2)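 MIC micromethod in Šula's semisynthetic medium at 37 °C, read after 14 and 21 days. Compounds added as DMSO solutions at 500 down to 0.5 µM (twofold-type series: 500, 250, 125, 62.5, 32, 16, 8, 4, 2, 1, 0.5 µM). Isoniazid standard given in sterile water.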

The subject of data set [9] is Mycobacterium kansasii. The experiment in a line: Antimycobacterial activity against Mycobacterium kansasii isolate 235/80 after 7 days by micromethod. Format: functional. To be noted: isolate 235/80, 168 h. The procedure, abridged: as §1
In data set [10] the test system is Mycobacterium tuberculosis. The data set can be described thus: Antimycobacterial activity against Mycobacterium tuberculosis H37Rv My 331/88 after 14 days by micromethod. Conditions: H37Rv My 331/88, 336 h. Format: functional. The method, boiled down:
as §2

In data set [11] the test system is Mycobacterium avium. The data set can be described thus: Antimycobacterial activity against Mycobacterium avium My 330/80 after 14 days by micromethod. Conditions: My 330/80, 336 h. In kind it is functional. The procedure, abridged: (§3)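 M. avium My 330/80 (collection strain) inoculated at 10^-5 dilution into Šula's semisynthetic medium. Compounds added from DMSO solutions at 500, 250, 125, 62.5, 32, 16, 8, 4, 2, 1 and 0.5 µM. MIC determined by micromethod at 37 °C, read after 14 and 21 days.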

For data set [12], the system named is Mycobacterium avium. The data set can be described thus: Antimycobacterial activity against Mycobacterium avium My 330/80 after 21 days by micromethod. In kind it is functional. Conditions: My 330/80, 504 h. The procedure, abridged: as §3

Broadly, the MIC is the lowest concentration found to suppress growth. The term IC50 denotes the concentration needed to halve the response being measured. Turning to `O=C(Nc1ccc(Cl)c(Cl)c1)c1cc(Br)ccc1O`, the MIC against Mycobacterium kansasii [1] came to 8 µM (≈ 2.89 µg/mL); against Mycobacterium kansasii [2] it was 2 µM (≈ 0.722 µg/mL); against Mycobacterium kansasii [5], 4 µM (≈ 1.44 µg/mL); in the data set on Mycobacterium kansasii [6], 8 µM (≈ 2.89 µg/mL); against Mycobacterium kansasii [7] it was 2 µM (≈ 0.722 µg/mL); in data set [8], 4 µM (≈ 1.44 µg/mL). Besides, the MIC in the data set on Mycobacterium kansasii [9] turned out to be 8 µM (≈ 2.89 µg/mL); in data set [10] it was 4 µM (≈ 1.44 µg/mL); in the data set with Mycobacterium avium [11], 8 µM (≈ 2.89 µg/mL); with Mycobacterium avium [12] it was 8 µM (≈ 2.89 µg/mL). Further, in [3], the IC50 at 24 h was found to be 31.5 µM. In addition, in [4], the selectivity ratio at 504 h was found to be 7.87.
On to `O=C(Nc1ccc(C(F)(F)F)cc1)c1ccc(Br)cc1O`, for which the MIC against Mycobacterium kansasii [1] was 2 µM (≈ 0.72 µg/mL); against Mycobacterium kansasii [2] it was 4 µM (≈ 1.44 µg/mL); with Mycobacterium kansasii [5] it was 4 µM (≈ 1.44 µg/mL); in the data set on Mycobacterium kansasii [6], 4 µM (≈ 1.44 µg/mL); in the data set on Mycobacterium kansasii [7] it was 2 µM (≈ 0.72 µg/mL); in data set [8], 2 µM (≈ 0.72 µg/mL). In addition, the MIC worked out at 2 µM (≈ 0.72 µg/mL) against Mycobacterium kansasii [9], 1 µM (≈ 0.36 µg/mL) in data set [10], 8 µM (≈ 2.88 µg/mL) against Mycobacterium avium [11] and 8 µM (≈ 2.88 µg/mL) against Mycobacterium avium [12]. In addition, in data set [3], the IC50 at 24 h was 15 µM. The selectivity ratio at 504 h in data set [4] stood at 7.52.
Regarding `O=C(Nc1ccc(Br)cc1)c1ccc(Br)cc1O`, the MIC is 8 µM (≈ 2.97 µg/mL) against Mycobacterium kansasii [1]; 8 µM (≈ 2.97 µg/mL) in the data set on Mycobacterium kansasii [2]; 8 µM (≈ 2.97 µg/mL) with Mycobacterium kansasii [5]; 8 µM (≈ 2.97 µg/mL) with Mycobacterium kansasii [6]; 8 µM (≈ 2.97 µg/mL) against Mycobacterium kansasii [7]; 4 µM (≈ 1.48 µg/mL) in data set [8]. In addition, the MIC against Mycobacterium kansasii [9] came to 4 µM (≈ 1.48 µg/mL); in data set [10], 2 µM (≈ 0.742 µg/mL); against Mycobacterium avium [11], 16 µM (≈ 5.94 µg/mL); against Mycobacterium avium [12], 16 µM (≈ 5.94 µg/mL). The IC50 at 24 h in data set [3] was 7.59 µM. Moreover, the selectivity ratio at 504 h in data set [4] amounted to 1.9.
As to `O=C(Nc1cc(C(F)(F)F)cc(C(F)(F)F)c1)c1ccc(Br)cc1O`, the MIC in the data set with Mycobacterium kansasii [1] stood at 8 µM (≈ 3.43 µg/mL); in the data set with Mycobacterium kansasii [2], 16 µM (≈ 6.85 µg/mL); against Mycobacterium kansasii [5], 16 µM (≈ 6.85 µg/mL); against Mycobacterium kansasii [6], 16 µM (≈ 6.85 µg/mL); against Mycobacterium kansasii [7], 8 µM (≈ 3.43 µg/mL); in [8], 4 µM (≈ 1.71 µg/mL). Further, the MIC in the data set on Mycobacterium kansasii [9] worked out at 8 µM (≈ 3.43 µg/mL); in data set [10], 2 µM (≈ 0.856 µg/mL); in the data set with Mycobacterium avium [11] it was 32 µM (≈ 13.7 µg/mL); against Mycobacterium avium [12], 32 µM (≈ 13.7 µg/mL). Moreover, in data set [3], the IC50 at 24 h was determined as 8.08 µM. In data set [4], the selectivity ratio at 504 h was determined as 2.02.
With `O=C(Nc1ccc(Br)cc1)c1cc(Cl)c(Br)cc1O`, the MIC amounted to 8 µM (≈ 3.24 µg/mL) against Mycobacterium kansasii [1]; 8 µM (≈ 3.24 µg/mL) in the data set with Mycobacterium kansasii [2]; 8 µM (≈ 3.24 µg/mL) with Mycobacterium kansasii [5]; 8 µM (≈ 3.24 µg/mL) with Mycobacterium kansasii [6]; 4 µM (≈ 1.62 µg/mL) against Mycobacterium kansasii [7]; 2 µM (≈ 0.811 µg/mL) in data set [8]. The MIC with Mycobacterium kansasii [9] is 4 µM (≈ 1.62 µg/mL); in data set [10] it was 2 µM (≈ 0.811 µg/mL); in the data set on Mycobacterium avium [11], 32 µM (≈ 13 µg/mL); against Mycobacterium avium [12], 32 µM (≈ 13 µg/mL). The IC50 at 24 h in [3] was found to be 9.78 µM. In [4], the selectivity ratio at 504 h came out at 4.89.
For `O=C(Nc1ccc(Cl)c(Cl)c1)c1ccc(Br)cc1O`, the minimal inhibitory concentration (MIC) worked out at 4 µM (≈ 1.44 µg/mL) in the data set on Mycobacterium kansasii [1]; 4 µM (≈ 1.44 µg/mL) in the data set with Mycobacterium kansasii [2]; 8 µM (≈ 2.89 µg/mL) against Mycobacterium kansasii [5]; 4 µM (≈ 1.44 µg/mL) with Mycobacterium kansasii [6]; 4 µM (≈ 1.44 µg/mL) in the data set on Mycobacterium kansasii [7]; 2 µM (≈ 0.722 µg/mL) in [8]. Further, the minimal inhibitory concentration (MIC) in the data set with Mycobacterium kansasii [9] amounted to 4 µM (≈ 1.44 µg/mL); in data set [10], 1 µM (≈ 0.361 µg/mL); in the data set on Mycobacterium avium [11] it was 16 µM (≈ 5.78 µg/mL); against Mycobacterium avium [12], 16 µM (≈ 5.78 µg/mL). Moreover, in [3], the IC50 at 24 h stood at 17.7 µM. Besides, in [4], the selectivity ratio at 504 h is 8.84.
In the case of `Nc1ccc(C(=O)O)c(O)c1` [AMINOSALICYLIC ACID], the MIC against Mycobacterium kansasii [1] is 1000 µM (≈ 153 µg/mL); against Mycobacterium kansasii [2] it was 125 µM (≈ 19.1 µg/mL); against Mycobacterium kansasii [5] it was 500 µM (≈ 76.6 µg/mL); in the data set on Mycobacterium kansasii [6], more than 1000 µM; in the data set on Mycobacterium kansasii [7], 32 µM (≈ 4.9 µg/mL); in data set [8] it was 62.5 µM (≈ 9.57 µg/mL). Further, the MIC against Mycobacterium kansasii [9] was found to be 125 µM (≈ 19.1 µg/mL); in data set [10], 62.5 µM (≈ 9.57 µg/mL); against Mycobacterium avium [11], 32 µM (≈ 4.9 µg/mL); against Mycobacterium avium [12], 125 µM (≈ 19.1 µg/mL).
With `NNC(=O)c1ccncc1` [ISONIAZID], the MIC was more than 250 µM against Mycobacterium kansasii [1]; 8 µM (≈ 1.1 µg/mL) with Mycobacterium kansasii [2]; 8 µM (≈ 1.1 µg/mL) with Mycobacterium kansasii [5]; more than 250 µM in the data set with Mycobacterium kansasii [6]; 4 µM (≈ 0.549 µg/mL) against Mycobacterium kansasii [7]; 1 µM (≈ 0.137 µg/mL) in data set [8]. Also, the MIC in the data set with Mycobacterium kansasii [9] is more than 250 µM; in data set [10] it was 0.5 µM (≈ 0.0686 µg/mL); against Mycobacterium avium [11], more than 250 µM; in the data set with Mycobacterium avium [12], more than 250 µM.
